# In the library only some 4.2% were active in any assay of this set; here they are far more common.
# Insulin prom up – MIN6 insulin promoter up-regulation. z-score at 5 µM. AID 1625. actives 0.3% (n = 190,000). MIN6 insulin promoter-GFP reporter, high-content imaging; active compounds read high;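 active = z-score above 3 at 5 µM with at least 500 cells counted in the well; inconclusive = wells under 500 cells, flagged as cytotoxic or low count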
# WT yeast gro inh – growth inhibition of WT yeast, mitochondrial fusion screen; inhibition, % at 10 µM; actives 2.1% (n = 190,000); mitochondrial fusion phenotypic screen, WT strain; AID 1362; in the data active = inhibition above about 58%; tested in S. cerevisiae
# Autophagy HCS – alters autophagy in cells | MEF GFP-LC3 puncta imaging; test concentration mostly 10 µM | calls only at 10 µM (by protocol) | actives 0.98% (n = 190,000) | AID 463193;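 active = percentage of spot-positive cells more than 3 SD above its plate mean, without a fluorescence outlier flag or 80% toxicity; inconclusive = no clear call, values can overlap the other calls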
# KCC2 mod – modulators of human KCC2 chloride dependent transport; Q9H2X9; actives 2.2% (n = 190,000); B-score of Tl+ flux slope (higher = more flux/activation; lower = inhibition) at 10 µM; KCC2 cells, thallium flux FluoZin-2 fluorescence;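 active = thallium flux slope and its plate-corrected score both differing from the plate sample mean at a set confidence after two filtering rounds, in either direction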;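 note: slope of fluorescence scaled to starting intensity during 10 to 20 s after thallium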
# SKKanGAS inh – blocks kanamycin growth of S. pyogenes SKKanGAS strain. AID 1662. actives 1.3% (n = 300,000). inhibition, % at 7.5 µM. BacTiter-Glo, 6 h;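 active = mean replicate score, as percent of positive control median, at least 50; inconclusive = mean below 50 but one replicate at or above 50; inactive = mean and every replicate below 50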;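 note: strain carries kanamycin resistance gene driven by streptokinase promoter and grows in 40 µg/ml kanamycin; loss of luminescence reflects streptokinase promoter inhibition or plain growth inhibition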
# Rad51 HR inh – Rad51 (human) homologous recombination inhibition. Q06609. hRad51 DNA strand exchange, fluorescence dequenching. inhibition, % at 10 µM. actives 0.085% (n = 200,000). AID 1385;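 active = inhibition above 40% at the single screening dose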
# Target sequence (Q06609 whole entry, looked up): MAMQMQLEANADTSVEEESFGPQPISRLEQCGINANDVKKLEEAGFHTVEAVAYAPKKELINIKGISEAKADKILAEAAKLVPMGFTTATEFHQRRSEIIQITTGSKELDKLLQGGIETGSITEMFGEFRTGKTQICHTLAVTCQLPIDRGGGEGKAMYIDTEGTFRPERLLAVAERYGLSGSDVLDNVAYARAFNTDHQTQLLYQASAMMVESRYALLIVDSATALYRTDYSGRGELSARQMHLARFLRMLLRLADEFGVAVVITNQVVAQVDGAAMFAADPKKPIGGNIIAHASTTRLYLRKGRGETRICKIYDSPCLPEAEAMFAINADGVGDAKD
#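 Material: human Rad51–ssDNA filaments; Probe or stimulus: labelled 47-mer dsDNA for strand exchange; Doses: single 10 µM dose; Incubation: 37 °C 15-min filament assembly, 30-min compound preincubation, 15-min exchange; Technique: FRET fluorescence dequenching, excitation 485 nm, emission 520 nm; Measure: Fluorescence-based percent inhibition, control- and blank-normalised; Benchmarks: plate control and blank wells.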
# KCC2 sec1 – KCC2 (human) modulation, secondary assay. actives 15% (n = 3,700). HEK293-KCC2, thallium flux, FluoZin2 fluorescence; active compounds read high. normalised thallium flux (F/F0 slope) at 10 µM. shares compounds with KCC2 mod;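 active = thallium flux slope above the same plate's solvent-only control mean plus 3 SD; inconclusive = the two replicate wells disagree; inactive = no significant difference from solvent-only control wells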
# KCC2 bumet counter – thallium flux persisting under bumetanide in KCC2 cells, counter-screen secondary assay | HEK293-KCC2 + bumetanide/ouabain, thallium flux FluoZin2; active compounds read high | normalized thallium flux at 10 µM | shares compounds with KCC2 mod | actives 49% (n = 3,700);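 active = thallium entry rate above the same plate's blocked-transporter control wells by more than 3 SD; inconclusive = the two repeat wells disagree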;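 note: raw slope of fluorescence over initial fluorescence between 10 and 20 s after thallium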
# KCC2 sec2 – confirmation of human KCC2 transport modulators | shares compounds with KCC2 mod | HEK293-KCC2, thallium flux FluoZin2 fluorescence; actives lie on both sides; F/F0 rise rate, 10–20 s post-thallium | normalized thallium flux at 10 µM | actives 23% (n = 3,700);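 active = thallium flux slope more than 3 SD above or below the plate's solvent-only control mean, mostly below; inconclusive = the two repeat wells disagreed; inactive = no significant shift from solvent-only controls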
# HEK counter1 – counter-screen for KCC2 modulators: effect in parental HEK293 cells; shares compounds with KCC2 mod; thallium flux FluoZin2, ouabain; baseline-ratio fluorescence slope, 10–20 s after thallium; thallium flux rate (normalised fluorescence) at 10 µM; actives 46% (n = 3,700); AID 1716;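 active = thallium flux rate significantly above the same plate's solvent-only control wells, beyond their mean plus 3 SD; inconclusive = the two replicate wells gave conflicting results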
# KCC2 ouabain – confirmation of human KCC2 modulators with ouabain; shares compounds with KCC2 mod; HEK293-KCC2, thallium flux FluoZin2 fluorescence; bidirectional: low = inhibitor, high = activator; raw Tl+ flux slope (below DMSO = inhibition, above = activation) at 10 µM; actives 48% (n = 3,700); AID 1717;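 active = thallium flux slope beyond 3 SD from same-plate DMSO control mean in most replicates, usually higher, sometimes lower; inconclusive = repeat tests gave conflicting results; inactive = no significant difference from controls in most replicates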;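 note: slope of initial-normalized fluorescence between seconds 10 and 20 after thallium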
# HEK293 Tl flux2 – acts in parental HEK cells, second KCC2 counter-screen. actives 33% (n = 3,700). shares compounds with KCC2 mod. HEK293 parental, thallium flux FluoZin-2 fluorescence slope. thallium flux slope at 10 µM;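 active = thallium flux slope above the same plate's solvent-control mean plus 3 SD in both duplicate wells; inconclusive = duplicate wells that disagreed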;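 note: run without ouabain in cells lacking the KCC2 cotransporter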
# A number is an active result; n = inactive; u = inconclusive; x = no result shown; + = active, no number.
SMILES,Insulin prom up,WT yeast gro inh,Autophagy HCS,KCC2 mod,SKKanGAS inh,Rad51 HR inh,KCC2 sec1,KCC2 bumet counter,KCC2 sec2,HEK counter1,KCC2 ouabain,HEK293 Tl flux2
Clc1c(Cl)c(Cl)c2n[nH]nc2c1Cl,n,x,x,-6.7,n,n,u,n,u,0.0034,0.013,0.0074
O=C(Cc1csc(-c2ccccc2)n1)NCc1ccc(F)cc1,n,n,n,-5.2,n,n,n,n,0.03,n,0.016,n
O=c1[nH]c2ccc(S(=O)(=O)N3CCN(c4ccccc4F)CC3)cc2s1,n,n,n,-4.8,n,n,n,n,0.024,n,0.013,n
Cc1nn(C)c2ncc(C(N)=O)c(Oc3ccc(Cl)cc3)c12,n,x,x,x,n,n,x,x,x,x,x,x
Cc1ccc(SCCNC(=S)Nc2cc(C)ccc2C)cc1,n,75,n,x,n,n,n,n,n,u,u,n
Cc1cccc(-c2n[nH]c(=S)n2/N=C/c2cccs2)c1,n,x,x,41,n,n,0.019,0.08,n,0.054,0.054,0.016
COc1ccc(N2CCN(C3CC(=O)NC3=O)CC2)cc1 (centres undefined),n,n,n,n,n,n,x,x,x,x,x,x
CCn1c(-c2sc(-c3ccccc3)nc2C)n[nH]c1=S,n,n,n,3.89,n,n,n,0.0132,n,0.0138,u,0.0173
CC1(c2nnc(-c3cccc(Cl)c3)o2)CC(c2ccc(F)cc2)=NO1 (centres undefined),x,x,x,x,n,n,x,x,x,x,x,x
COc1ccc(C2CC(c3ccccc3)n3nc(NC(=O)c4cccs4)nc3N2)cc1 (centres undefined),n,n,n,-3.3,n,x,n,n,n,n,n,n
O=C(Cn1cc(C(F)(F)F)cc(Cl)c1=O)NCc1ccc(F)cc1,x,x,x,x,n,x,x,x,x,x,x,x
Fc1cccc(Cl)c1/C=N/n1c(-c2cccnc2)n[nH]c1=S,n,n,n,n,n,n,x,x,x,x,x,x
N#Cc1sc(C(N)=O)c(-c2ccccc2)c1-c1ccccc1,n,x,x,5.1,n,n,n,n,n,n,n,n
CCn1c(CCNC(=O)c2ccc(OC)cc2)nnc1SCC(=O)Nc1ccccc1F,n,n,n,n,n,n,x,x,x,x,x,x
Cc1c(C(=O)O)sc(=S)n1CCOc1ccccc1,n,n,n,x,n,n,n,n,0.024,n,0.015,n
CS(=O)(=O)N(CCc1ccccc1)CC(=O)N1CCN(Cc2ccccc2)CC1,x,n,n,-3.2,n,n,n,n,n,n,u,n
O=[N+]([O-])c1ccc(-c2cn(-c3ccccc3F)c(=S)[nH]2)cc1,x,n,n,5.8,n,n,n,0.012,n,0.0089,u,0.011
O=C(Nc1ccc(N2CCN(C(=O)c3ccccc3F)CC2)cc1)c1ncn[nH]1,n,n,n,n,n,n,x,x,x,x,x,x
CCN1C(=O)[C@H]2[C@@H](c3ccc(-c4ccc(C(C)=O)cc4)cc3)N3CCC[C@@]3(C(=O)OC)[C@H]2C1=O,x,x,x,x,n,x,x,x,x,x,x,x
COc1ccc(C(=O)NNC(=S)NC(=O)c2cc(-c3ccccc3)nc3ccccc23)cc1,x,n,n,6.6,107,x,n,0.017,n,0.022,0.026,0.015
O=C(Nc1nc(-c2ccccc2)ns1)c1cccs1,x,n,n,x,n,x,n,n,n,n,0.015,n
CC1=CSC2=NC(=O)/C(=C\c3cccn3-c3ccccc3)C(=N)N12,n,n,n,n,n,n,x,x,x,x,x,x
O=c1[nH]c(=S)[nH]cc1Oc1ccc(Cl)cc1Cl,n,x,x,n,n,n,x,x,x,x,x,x
O=C(CN(c1ccc2c(c1)OCCO2)S(=O)(=O)c1ccccc1)N1CCN(Cc2ccccc2)CC1,n,n,n,-4.1,n,x,n,u,0.023,n,u,n
COc1ccc(NC(=O)/C(C#N)=C/c2cccnc2)c(OC)c1,x,x,x,x,n,x,x,x,x,x,x,x
SMILES,Insulin prom up,WT yeast gro inh,Autophagy HCS,KCC2 mod,SKKanGAS inh,Rad51 HR inh,KCC2 sec1,KCC2 bumet counter,KCC2 sec2,HEK counter1,KCC2 ouabain,HEK293 Tl flux2
C=CCc1cccc2cc(C(=O)Nc3cccc(C(=O)O)c3)c(=O)oc12,n,x,x,n,n,n,x,x,x,x,x,x
Cc1ccc(CCc2nnc(SCC(=O)Nc3cc(Cl)ccc3Cl)n2-c2ccccc2)o1,n,61,n,-4.7,n,n,n,n,n,n,n,n
C/C(=N\NC(=O)CNc1cccc(C(F)(F)F)c1)c1cccc(Br)c1,n,n,n,5.45,n,n,n,n,n,n,n,n
Cc1ccc(CNC(=O)Cn2nnc(C(=O)Nc3cc(C)ccc3C)c2N)cc1,x,x,x,x,n,x,x,x,x,x,x,x
CC(C)CN1C(=O)/C(=C/c2ccco2)NC1=S,n,n,n,53.1,n,x,n,0.0146,n,0.0583,0.0338,0.018
O=C1C(Cl)=C(Nc2ccccc2)C(=O)c2ccccc21,u,n,n,4.5,n,n,n,n,n,n,n,n
COc1cc(CCC(=O)OCC(=O)N2CCc3ccccc32)cc(OC)c1OC,x,x,x,x,n,x,x,x,x,x,x,x
CCOc1ccc(OCCCCn2ccnc2)cc1,3.5,n,n,n,n,x,x,x,x,x,x,x
Cc1ccc(NC(=O)C(C)Sc2nc(=O)cc(N)n2-c2ccccc2)cc1 (centres undefined),x,n,n,x,n,n,n,n,n,n,n,n
O=C(c1ccc(OC2CCN(C/C=C/c3ccc(F)cc3)CC2)cc1)N1CCCC1,x,x,x,x,n,x,x,x,x,x,x,x
O=C(Cc1cccc2ccccc12)N/N=C/c1ccc(Sc2cccc3cccnc23)o1,n,n,n,10,n,x,n,0.013,n,0.011,0.025,0.013
CCn1c(SCc2nc(-c3ccccc3)no2)nnc1-c1cccs1,n,n,n,x,n,n,n,n,n,n,0.016,u
COc1ccc(OCCC(=O)OCC(=O)NCc2ccc(F)cc2)cc1,n,n,n,n,n,n,x,x,x,x,x,x

# Screening results from PubChem.
